Compounds with a hit are over-represented: about 4.8% of the library has one in this group of screens.
UCH37 DUB inh – human UCH37 deubiquitinating enzyme inhibition | 0.33% of 330,000 active | AID 588478 | Q9Y5K5 | inhibition, % (concentration not given with the values) | purified proteasome/UCH37, Ub-AMC cleavage fluorescence;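 active = mean inhibition over replicate wells above about 20%, limit read from the data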;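 note: 0% = compound-free wells with enzyme and 100% = wells lacking proteasome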
Target sequence (Q9Y5K5 whole entry, looked up): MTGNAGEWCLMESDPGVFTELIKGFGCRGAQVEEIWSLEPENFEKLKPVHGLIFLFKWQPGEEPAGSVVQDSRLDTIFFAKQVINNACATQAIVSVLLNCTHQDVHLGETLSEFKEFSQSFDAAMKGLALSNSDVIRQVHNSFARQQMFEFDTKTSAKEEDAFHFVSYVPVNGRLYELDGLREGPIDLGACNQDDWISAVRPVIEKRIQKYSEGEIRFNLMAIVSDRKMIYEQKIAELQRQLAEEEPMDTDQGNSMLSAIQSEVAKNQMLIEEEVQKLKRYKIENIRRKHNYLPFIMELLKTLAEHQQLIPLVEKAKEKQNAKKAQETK
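Material: human UCH37 enzyme supplied as purified proteasome complex / Amount: 0.15 nM proteasome as dispensed / Buffer or medium: pH 7.4 Tris-HCl (50 mM) with ovalbumin, ATP-MgCl2, DTT / Times: preincubation 30 min, reaction 25 min, room temperature / Technique: AMC fluorescence from Ub-AMC cleavage, excitation 355 nm, emission 460 nm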
PAFAH1B2 inh – inhibitors of human PAFAH1B2; recombinant PAFAH1B2, FP-rhodamine activity probe, fluorescence polarization; 1.2% of 340,000 active; P68402; inhibition, % at 3.39 µM;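 active = inhibition above the mean of all tested compounds plus 3 SD, cut at about 24% in these data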;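 note: 0% = enzyme with DMSO and 100% = wells lacking PAFAH1B2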
Target sequence (P68402 whole entry, looked up): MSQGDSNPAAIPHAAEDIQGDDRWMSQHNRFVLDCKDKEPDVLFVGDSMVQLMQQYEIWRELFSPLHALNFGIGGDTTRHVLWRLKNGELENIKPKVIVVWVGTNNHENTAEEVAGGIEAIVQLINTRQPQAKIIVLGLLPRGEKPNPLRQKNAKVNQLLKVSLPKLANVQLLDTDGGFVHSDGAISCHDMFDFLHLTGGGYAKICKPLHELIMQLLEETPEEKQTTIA
PAFAH1B3 inh – inhibitors of human PAFAH1B3; inhibition, % at 3.39 µM; Q15102; recombinant PAFAH1B3, FP-rhodamine probe, fluorescence polarization; 0.28% of 340,000 active;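 active = inhibition above the screen-wide average of all tested compounds plus 3 SD, cut at about 25% in these data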;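 note: 0% = enzyme with DMSO only and 100% = wells lacking PAFAH1B3 protein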
Target sequence (Q15102 whole entry, looked up): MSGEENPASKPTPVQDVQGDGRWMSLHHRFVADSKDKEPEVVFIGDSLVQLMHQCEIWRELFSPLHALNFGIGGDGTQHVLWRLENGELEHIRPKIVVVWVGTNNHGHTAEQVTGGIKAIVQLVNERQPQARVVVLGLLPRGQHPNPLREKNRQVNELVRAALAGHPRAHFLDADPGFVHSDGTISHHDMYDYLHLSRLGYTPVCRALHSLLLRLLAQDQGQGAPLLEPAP
PAFAH2 inh – inhibitors of human PAFAH2. Q99487. recombinant PAFAH2, FP-rhodamine activity probe, fluorescence polarization. inhibition, % at 3.39 µM. 0.99% of 340,000 active. AID 492956;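 active = inhibition above the mean over all tested compounds plus 3 SD, cut at about 30% in these data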;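 note: inhibitors block probe labeling of enzyme so polarization drops; 0% = enzyme with DMSO and 100% = wells lacking PAFAH2 protein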
pPAFAH FP inh – inhibitors of human plasma PAF acetylhydrolase (pPAFAH) | recombinant pPAFAH, FP-rhodamine probe fluorescence polarization | inhibition, % at 3.39 µM | Q13093 | AID 463082 | 1.5% of 330,000 active;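 active = inhibition above the mean inhibition across the screen plus 3 SD, cut at about 25% in these data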;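 note: inhibitors block binding of the rhodamine activity-based probe so polarization drops; 0% = enzyme with DMSO and 100% = wells lacking pPAFAH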
GRIN3A LBD mod – NR3A (human) ligand-binding domain modulation | Tm shift relative to glycine control, % at 25 µM | NR3A LBD differential scanning fluorimetry, Tm shift; 0% = protein alone, 100% = glycine-bound protein | 2.5% of 340,000 active;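 active = melting temperature shift of at least 10% of the positive control shift, at one fixed dose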
* = called active by the depositor; i = inactive; . = no result given.

SMILES | UCH37 DUB inh | PAFAH1B2 inh | PAFAH1B3 inh | PAFAH2 inh | pPAFAH FP inh | GRIN3A LBD mod
O=C(O)c1cc(NC(=O)c2ccc(Br)cc2)cc(NC(=O)c2ccc(Br)cc2)c1 | 0.2 | 29.6* | -4.3 | -10.3 | -15.1 | 4.2
CC(=O)Nc1ccc(NC(=O)/C=C/c2ccccc2)cc1 | 6.3 | -0.9 | 9.4 | -5.8 | 6.8 | 5.5
CCOCCSc1nc2c(c(-c3cccs3)c1C#N)CC/C2=C/c1cccs1 | -71.4 | 2.0 | 3.8 | 0.7 | 26.7* | -6.6
COc1ccccc1-c1nnc(SCC(O)=C(C#N)c2nc3ccccc3[nH]2)n1C1CCCCC1 | 5.5 | . | . | . | . | .
CC(=NNC(=O)c1cc(C)nc2ccccc12)c1ccncc1 | 1.8 | . | . | . | . | .
CC(=O)N(N=Cc1cccc(C)c1)c1nc(-c2ccc(Br)cc2)cs1 | 0.4 | . | . | . | . | .
CCOC(=O)C1=C(c2ccccc2)N=c2s/c(=C\c3ccco3)c(=O)n2C1c1cccs1 (stereo not given) | . | 8.4 | 8.4 | 3.1 | 29.1* | -3.5
O=S(=O)(N=C(c1ccccc1)N1CCOCC1)c1ccc(Br)cc1 | 0.8 | . | . | . | . | .
CC(=NNC(=O)CNC(=O)c1ccccn1)c1cccc([N+](=O)[O-])c1 | 2.2 | . | . | . | . | .
Cc1[nH]n(-c2ccccc2)c(=O)c1Sc1ccc(Cl)cc1 | 3.7 | 16.1 | 11.0 | 1.7 | 8.2 | -1.6
CC1CCCCC1NC(=O)COC(=O)c1c2c(nc3ccccc13)/C(=C/c1ccco1)CC2 (stereo not given) | -27.9 | 6.1 | 13.1 | 26.8 | 31.5* | -11.3
COc1ccc(C(=O)Nc2nnc(SCC(=O)NC3CCCC3)s2)c(OC)c1 | 2.0 | 3.1 | -2.6 | -5.7 | 2.7 | -1.7
COC(=O)NN=Cc1cn(CCCOc2ccc(C)cc2)c2ccccc12 | 4.6 | . | . | . | . | .
FC(F)Sc1ccc(NC(=S)NCc2ccccc2)cc1 | 0.5 | -2.6 | -7.2 | 0.2 | 1.7 | 12.4*
CC1(C)Cc2c(C#N)c(N3CCN(C(=O)c4ccccc4Cl)CC3)nc(-c3ccco3)c2CS1 | -166.5 | 3.9 | 5.2 | 9.6 | 34.4* | -4.1
Cc1cc(-c2ccc(C=Nn3cnnc3)o2)ccc1Cl | 3.9 | . | . | . | . | .
COC(=O)/C=C1\S/C(=N/NC(=O)c2ccc(OC)cc2)NC1=O | 13.4 | 7.0 | 15.1 | 4.8 | -0.4 | -1.0
FC(F)Sc1ccc(NC(=S)NC(c2ccccc2)c2ccccc2)cc1 | 4.4 | -24.7 | -54.9 | -64.1 | -52.9 | 28.0*
Cc1cc(C)cc(OCC(=O)Nc2ccc3c(c2)C(=O)c2ccccc2C3=O)c1 | 3.1 | 0.7 | -0.4 | 8.0 | -1.4 | 13.8*
O=C(NN=Cc1cccnc1)C1CCCCC1 | -1.5 | . | . | . | . | .
O=C(Nc1ccc(NC(=O)C2CC2)cc1)c1cccs1 | 2.9 | -2.6 | 6.9 | 3.8 | 0.6 | 17.0*
COc1ccc(CCNC(=O)COC(=O)c2ccc(C)s2)cc1OC | 1.4 | 7.0 | 6.5 | 5.8 | -0.8 | 1.1
O=S(=O)(NCc1ccccc1)c1ccc(Cl)cc1 | 0.5 | 21.3 | 6.2 | 1.7 | 4.8 | -4.0
Cc1ccc(S(=O)(=O)Nc2ccc3c(c2)CC(=O)N([C@H](C)CO)C[C@@H](C)[C@H](CN(C)Cc2ccc(-c4ccccc4)cc2)O3)cc1 | 1.9 | 6.2 | -7.6 | -2.9 | 19.5 | -9.4
COc1cccc(/C=C2/Sc3ccc(C(=O)NCCN4CCCC4)cc3NC2=O)c1 | 4.1 | -0.6 | 2.5 | -7.8 | 34.3* | 6.6
SMILES | UCH37 DUB inh | PAFAH1B2 inh | PAFAH1B3 inh | PAFAH2 inh | pPAFAH FP inh | GRIN3A LBD mod
COc1ccc(S(=O)(=O)N2CCCCCC2)cc1C(=O)Nc1cccc(C)n1 | 3.9 | 4.5 | 8.3 | 15.0 | 4.4 | 23.2*
Cc1ccc(-c2nn(-c3ccccc3)cc2C=NNS(=O)(=O)c2ccccc2)cc1 | 3.3 | . | . | . | . | .
CC(C)(C)c1cc(NCc2ccccn2)n2ncc(-c3ccc(Cl)cc3)c2n1 | i | 10.9 | 5.2 | -8.4 | 1.7 | 13.1*
O=C(O)CCN1C(=O)C2C3CC(C2C1=O)C1C(c2ccccc2)c2sc(=O)[nH]c2SC31 (stereo not given) | 3.6 | 83.8* | 8.2 | 10.2 | 1.1 | -1.7
O=[N+]([O-])c1ccc2nc(SCc3ccccc3Cl)sc2c1 | 1.1 | -4.5 | -2.1 | -3.4 | -0.5 | -1.1
O=C(NCc1ccco1)c1cc(-c2ccccc2)on1 | 3.3 | 1.7 | 8.7 | 3.4 | 5.6 | 10.5*
COc1cccc(NC(=O)Nc2cc(Cl)ccc2C)c1 | 3.5 | 2.1 | -1.1 | -7.4 | -1.9 | 21.0*
COc1ccc(Br)cc1C=NNC(=O)c1ccc(OC)c(OC)c1 | 2.8 | . | . | . | . | .
CC(C)c1c(C(=O)NN=Cc2cccc(OCc3ccc(F)cc3)c2)nnn1-c1nonc1N | 1.6 | . | . | . | . | .
COc1ccc(Cl)cc1NC(=O)NNC(=O)c1ccccn1 | 1.6 | 2.6 | 8.2 | -4.2 | . | 77.3*
Nc1nonc1-n1nnc(C(=O)NN=Cc2cc(Cl)ccc2O)c1CN1CCCCCC1 | 3.4 | . | . | . | . | .
Nc1ccccc1Sc1nc2ccccc2[nH]1 | 3.1 | 6.2 | 2.3 | 6.6 | -0.8 | 10.2*
Cc1ccc(N=C2S/C(=C\c3cn(CC(=O)O)c4ccccc34)C(=O)N2C)cc1 | 10.3 | 4.8 | 17.2 | 8.5 | 25.8* | -0.7
CC(Sc1ccc(S(=O)(=O)N2CCN(C)CC2)cn1)C(=O)NC1(C#N)CCCCC1 (stereo not given) | 4.3 | 30.8* | 3.5 | 6.0 | . | 4.8
CSc1ccc(S(=O)(=O)NCc2ccc(Cl)cc2Cl)cc1 | 0.8 | 29.2* | 3.9 | 1.1 | -0.8 | -3.6
COc1ccc(C=NNC(=O)c2cc(C34CC5CC(CC(C5)C3)C4)[nH]n2)cc1OC | -0.2 | . | . | . | . | .
Cn1c(=O)c2[nH]c(SCCN3CCOCC3)nc2n(C)c1=S | 4.9 | 4.8 | 5.6 | 5.6 | . | -1.6
COc1cccc(C(=O)N2CCN(Cc3cn[nH]c3-c3ccc(F)cc3F)CC2)c1 | 4.1 | -0.1 | 2.3 | 0.1 | -4.5 | -0.6
O=C(Nc1ccc(OC(F)F)cc1)Nc1cccc(C(F)(F)F)c1 | 2.3 | -8.3 | -14.6 | -35.3 | 2.9 | 38.9*
NC(=O)CCN(C(=O)c1cccc(S(=O)(=O)N2CCc3ccccc32)c1)c1ccccc1 | -1.8 | 27.2* | 4.2 | -3.0 | -0.6 | 0.5
COCCNC(=S)NN=C(C)c1ccc(OC(F)F)cc1 | 3.6 | . | . | . | . | .
COC(=O)c1ccc(NC(=O)c2ccc(NS(=O)(=O)c3cccc4cccnc34)cc2)cc1 | 6.1 | 5.4 | 3.6 | -9.1 | -0.5 | 3.0
CCCCC(C)=NNC(=O)NC1CCCCC1 | 0.7 | . | . | . | . | .
Clc1ccc(Cn2cc(C=Nn3cnnc3)c3ccccc32)cc1 | 1.8 | . | . | . | . | .
COc1cc(C(=O)Nc2nc(-c3ccc(Cl)cc3)c(C)s2)ccc1OCC(=O)Nc1ccc(F)cc1 | . | 0.0 | -0.5 | -15.7 | -2.9 | 17.7*
SMILES | UCH37 DUB inh | PAFAH1B2 inh | PAFAH1B3 inh | PAFAH2 inh | pPAFAH FP inh | GRIN3A LBD mod
O=C(COC(=O)c1c[nH]c2ccccc12)NC1CCCCC1 | . | 6.4 | 9.1 | 83.0* | 28.3* | -0.2
CCC(Cc1ccccc1)=NNC(=O)c1cc(C)oc1C | 2.4 | . | . | . | . | .
N#CCSc1nnc(CNc2cccc(Cl)c2)o1 | 4.0 | 2.8 | 7.7 | -1.7 | 4.5 | 14.2*
NC(=O)CSc1ncc(-c2ccc([N+](=O)[O-])cc2)[nH]1 | 8.5 | 9.0 | 6.0 | 1.3 | 2.6 | -0.3
Clc1ccc(COc2cccc(CNCc3ccncc3)c2)cc1 | 1.2 | 33.0* | 6.1 | 5.9 | 6.9 | -2.2
O=[N+]([O-])c1ccc(/C=C/C2=NN(c3ccccc3)C(c3ccco3)C2)cc1 (stereo not given) | 9.9 | -21.8 | -29.1 | -47.8 | -15.2 | 263.1*
CCOC(=O)c1c(NC(=O)CSc2nnc(C)c(=O)[nH]2)sc(C)c1-c1ccc(C)cc1 | 2.6 | 3.1 | -1.2 | -1.3 | 29.1* | -8.5

High-throughput results: PubChem BioAssay, several laboratories
